Results from different studies.
Each line is one published result; the experiments were not run side by side.
CDK4 with cyclin D3: Cyclin-dependent kinase 4, with cyclin D3 (CDK4, Homo sapiens, UniProt P11802)
AMY2: Pancreatic alpha-amylase (AMY2, Sus scrofa, UniProt P00690)
CDK4 with cyclin D1: Cyclin-dependent kinase 4, with cyclin D1 (CDK4, Homo sapiens, UniProt P11802)
CHRM2: Muscarinic acetylcholine receptor M2 (CHRM2, Homo sapiens, UniProt P08172)

CNS(=O)(=O)c1ccc(Nc2ncc(C(F)(F)F)c(N3CCC(C)(O)CC3)n2)c(C)c1 — IC50 (CDK4 with cyclin D3; enzyme activity, inhibitor, radiometric): 0.201 µM
O=c1cc(-c2ccc(O)c(O)c2)oc2cc(O)cc(O)c12 — IC50 (AMY2; enzyme activity, inhibitor): 2.18 µM
Cc1cc(O)c(-c2ccc([C@@H](C)CN(C)C)cc2)c2c1[nH]c(=O)c1sccc12 — IC50 (CDK4 with cyclin D1; enzyme activity, inhibitor): > 1 µM
O=c1c(O)c(-c2ccc(O)cc2)oc2cc(O)cc(O)c12 — IC50 (AMY2; enzyme activity, inhibitor): 10.4 µM
CNS(=O)(=O)c1ccc(Nc2ncc(C(F)(F)F)c([C@H]3CC[C@@](C)(O)CC3)n2)c(C)c1 — IC50 (CDK4 with cyclin D3; enzyme activity, inhibitor, radiometric): 3.47 µM
COc1ccc2c(c1)CN(C(=O)CCN1CCC(Cc3ccccc3)CC1)CC[S@@+]2[O-] — IC50 (Voltage-dependent L-type calcium channel subunit alpha-1C (CACNA1C, Homo sapiens, UniProt Q13936); ion current, inhibitor, patch clamp): > 100 µM
NC(=O)c1nnn(Cc2cc(Cl)c(C(=O)c3ccc(Cl)cc3)c(Cl)c2)c1N — IC50 (CHRM2; cAMP, antagonist): 1.85 µM
O=C(CCNC(=O)CNC(=O)CC(c1ccccc1)(c1ccccc1)c1ccccc1)NC[C@@H]1CCCN(Cc2cccnc2F)C1 — IC50 (CHRM2; ligand displacement, radioligand; cell membranes): > 30 µM
CNS(=O)(=O)c1ccc(Nc2ncc(C(F)(F)F)c(N3CCC[C@](C)(O)C3)n2)c(C)c1 — IC50 (CDK4 with cyclin D3; enzyme activity, inhibitor, radiometric): 0.827 µM
COc1ccc(-c2oc3cc(Nc4ncc5cc(C(=O)N(C)C)n(C6CCCC6)c5n4)ccc3c(=O)c2F)cc1 — IC50 (CDK4 with cyclin D1; enzyme activity, inhibitor, radiometric): 1.07 µM
O=C(/C=C/c1ccc(O)c(O)c1)O[C@H](Cc1ccc(O)c(O)c1)C(=O)O — IC50 (Pancreatic triacylglycerol lipase (PNLIP, Sus scrofa, UniProt P00591); enzyme activity, inhibitor, absorbance; pH 8): 137 µM
CN(C)C(=O)c1cc2cnc(Nc3ccc4c(=O)cc(N5CCOCC5)oc4c3)nc2n1C1CCCC1 — IC50 (CDK4 with cyclin D1; enzyme activity, inhibitor, radiometric): 0.0042 µM
O=C(CCNC(=O)CNC(=O)CC(c1ccccc1)(c1ccccc1)c1ccccc1)NCC1CCN(Cc2ccc(F)cc2)CC1 — IC50 (CHRM2; ligand displacement, radioligand; cell membranes): 6.4 µM
CN(C)C(=O)c1cc2cnc(Nc3ccc(-c4cccc5c(=O)cc(N6CCOCC6)oc45)c(F)c3)nc2n1C1CCCC1 — IC50 (CDK4 with cyclin D1; enzyme activity, inhibitor, radiometric): 0.116 µM
O=c1cc(-c2ccc(O)c(O)c2)oc2c(Br)c(O)c(Br)c(O)c12 — IC50 (AMY2; enzyme activity, inhibitor): 0.99 µM
CN(C)C(=O)c1cc2cnc(Nc3cccc4c(=O)cc(N5CCOCC5)oc34)nc2n1C1CCCC1 — IC50 (CDK4 with cyclin D1; enzyme activity, inhibitor, radiometric): > 10 µM
CC(C)NC(=O)COc1cccc(-c2nc(Nc3ccc4[nH]ncc4c3)c3ccccc3n2)c1 — IC50 (Organic anion transporter 3 (SLC22A8, Homo sapiens, UniProt Q8TCC7); transporter uptake, inhibitor, radiometric; HEK293): > 1 µM
CN(C)C(=O)c1cc2cnc(Nc3ccc(-c4cccc5c(=O)cc(N6CCOCC6)oc45)cn3)nc2n1C1CCCC1 — IC50 (CDK4 with cyclin D1; enzyme activity, inhibitor, radiometric): 0.46 µM
CC(C)(C)NS(=O)(=O)c1cccc(C(=O)N2CC3(CCC4(CC4)CC3)c3cc(NS(C)(=O)=O)ccc32)c1 — IC50 (Kinesin-like protein KIF18B (Homo sapiens, UniProt Q86Y91); ATPase activity, inhibitor): > 100 µM
